Kir21 block: blocks the mouse Kir2.1 inward-rectifier potassium channel. P35561. HEK293-Kir2.1, FluxOR thallium flux fluorescence; hits give low values. B-score at 10 µM. 310,000 compounds, 0.85% hits. AID 1672;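 active = fluorescence ratio B-score at or below minus 3 SD of library scores, with starting-brightness B-score within 2 SD, cut at about -4.2 in these data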;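 also: channel flux triggered by added potassium and thallium sulfate stimulus; B-score of peak minus minimum fluorescence over baseline after thallium stimulus; more negative B-score means stronger Kir2.1 block with less thallium influx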
KCNQ1 act: potentiators or activators of human KCNQ1 potassium channel | P51787 | CHO-K1 KCNQ1, thallium flux FluxOR fluorescence; hits give high values | B-score at 10 µM | 310,000 compounds, 0.35% hits;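 active = fluorescence ratio B-score, a plate-corrected score, at least three library SD, with initial intensity B-score within 5 SD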
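assay system = CHO-K1 cells stably expressing KCNQ1 | medium = assay buffer, equal DMSO in all wells | timing = 37 °C overnight plating, 90-min dark dye load, 20-min compound pretreatment | measured by = kinetic FluxOR thallium fluorescence, 10-s 1-Hz baseline, 110-s post-stimulus read | measure = fluorescence change relative to baseline, converted to B score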
KCNQ1 inh: inhibitors of human KCNQ1 potassium channel | P51787 | CHO-K1 KCNQ1, FluxOR thallium flux fluorescence; hits give high values | B-score at 10 µM | 310,000 compounds, 1.3% hits | AID 2642;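 active = compounds whose thallium flux B-score, printed positive for inhibition, exceeds three library SD while starting fluorescence stays within three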;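 also: channel opened by potassium depolarization with thallium stimulus after 20 min compound exposure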
KCNK3 inh: human KCNK3 channel inhibition, primary screen; CHO-KCNK3 thallium flux, FluxOR fluorescence; hits give low values; B-score at 10 µM; 340,000 compounds, 0.84% hits;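 active = B-score under library mean minus 4 SD, starting fluorescence ratio at most library mean plus 5 SD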;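 also: more negative B-score means stronger inhibition of thallium flux through KCNK3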
Target sequence (O14649 whole entry, looked up): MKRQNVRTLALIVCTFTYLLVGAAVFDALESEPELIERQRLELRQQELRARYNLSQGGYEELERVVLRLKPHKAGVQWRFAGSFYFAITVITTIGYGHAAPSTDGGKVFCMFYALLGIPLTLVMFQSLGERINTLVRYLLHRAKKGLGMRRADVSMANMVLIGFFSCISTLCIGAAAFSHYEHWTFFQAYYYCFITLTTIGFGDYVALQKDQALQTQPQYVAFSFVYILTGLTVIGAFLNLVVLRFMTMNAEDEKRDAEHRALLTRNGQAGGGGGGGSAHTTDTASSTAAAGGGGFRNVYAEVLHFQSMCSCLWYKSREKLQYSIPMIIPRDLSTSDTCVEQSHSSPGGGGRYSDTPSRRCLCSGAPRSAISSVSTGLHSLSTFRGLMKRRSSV
hERG rescue: hERG (human) protection from proarrhythmic block; Q12809; CHO-hERG, FluxOR thallium flux, dofetilide IC70 present; activation (rescue from dofetilide block), less the hit threshold, % at 10 µM; 310,000 compounds, 0.51% hits;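 active = activation above the mean of controls blocked by dofetilide plus 5 SD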;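 also: thallium influx through hERG after potassium depolarization seen as dye fluorescence rise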
KCNK9 inh: inhibitors of human KCNK9 two-pore domain potassium channel | Q9NPC2 | HEK293 KCNK9, FluxOR thallium flux fluorescence; hits give low values | B-score at 10 µM | 310,000 compounds, 1.2% hits;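 active = ratio B-score over 3 SD below the library mean, with starting fluorescence within 5 SD of its mean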;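 also: negative B-score means less thallium flux so channel inhibition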
Target sequence (Q9NPC2 whole entry, looked up, the tested form may be a part): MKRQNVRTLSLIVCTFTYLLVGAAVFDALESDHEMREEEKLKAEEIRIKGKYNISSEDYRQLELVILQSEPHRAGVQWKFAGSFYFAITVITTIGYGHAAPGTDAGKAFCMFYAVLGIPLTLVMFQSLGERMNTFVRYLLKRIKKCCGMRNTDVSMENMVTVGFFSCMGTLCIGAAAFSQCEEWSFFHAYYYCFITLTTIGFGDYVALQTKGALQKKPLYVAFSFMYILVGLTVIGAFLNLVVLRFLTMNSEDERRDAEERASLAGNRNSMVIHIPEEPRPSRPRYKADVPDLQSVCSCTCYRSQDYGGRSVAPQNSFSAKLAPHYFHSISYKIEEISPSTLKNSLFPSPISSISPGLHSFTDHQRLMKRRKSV
KCNK9 inh conf: confirmation of human KCNK9 potassium channel inhibitors; shares compounds with KCNK9 inh; HEK293 KCNK9 cells, FluxOR thallium flux fluorescence; inhibition, % at 10 µM; 4,900 compounds, 43% hits; AID 492992;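 active = thallium signal inhibited by more than 5 SD of the compound-free buffer control wells, on both duplicate plates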
Kir2-1 spec: selectivity of KCNK9 modulators against mouse Kir2.1 | shares compounds with KCNK9 inh | Kir2.1 cells, FluxOR thallium flux fluorescence | inhibition, % at 10 µM | 4,900 compounds, 4% hits | AID 492993;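 active = thallium signal drop more than 5 SD beyond the mean of the no-compound control wells, seen in both duplicate plates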;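 also: signal is fluorescence rise after thallium addition divided by baseline fluorescence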
KCNK9 uninduced: non-induced cell nonspecific activity of KCNK9 modulators | shares compounds with KCNK9 inh | non-induced KCNK9-HEK293, FluxOR thallium flux | inhibition, % at 10 µM | 4,900 compounds, 40% hits;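 active = thallium signal drop beyond 5 SD of the untreated control mean, on both duplicate plates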
Of the large screens only hits and unclear results are named; the others gave an inactive call (follow-up assays come after a bar, where shown). An excerpt weighted towards active compounds, which were near 3.7% of everything screened.

O=C(NCCOc1ccc(Cl)cc1)c1ccc2ccccc2n1	none | KCNK9 inh conf inactive | Kir2-1 spec inactive | KCNK9 uninduced inactive
Cn1c(CNC(=O)c2ccccc2F)nnc1SCC(=O)c1ccccc1	none
COc1ccc(S(=O)(=O)N(CC(=O)NCc2ccco2)c2ccccc2OC)cc1	none
CC(NC(=O)NC12CC3CC(CC(C3)C1)C2)c1ccc2c(c1)OCO2 (stereo not drawn)	none
Cc1[nH][nH]c(=O)c1C(c1ccc(-c2cccc(C(=O)O)c2)o1)c1c(C)[nH][nH]c1=O	none
CCn1ccnc1CN(C)C(=O)c1ccc(OC2CCN(CCc3ccccc3)CC2)cc1	none
Cc1nn(-c2ccccc2)c(C)c1NC(=O)COC(=O)c1cc([N+](=O)[O-])ccc1NCCO	none
COc1ccc(NS(=O)(=O)c2ccc(C)c(NC(=O)CNC(=O)c3ccco3)c2)cc1	none (no result: Kir21 block, KCNQ1 act, KCNQ1 inh, hERG rescue, KCNK9 inh)
Cc1cccc(NS(=O)(=O)c2cccc(C(=O)NCC(c3ccc(F)cc3)N3CCOCC3)c2)c1 (stereo not drawn)	none (no result: Kir21 block, KCNQ1 act, KCNQ1 inh, hERG rescue, KCNK9 inh)
Cc1cccc(-c2onc3ccc(C(=O)/C=C/N(C)C)cc23)c1	none | KCNK9 inh conf inactive | Kir2-1 spec inactive | KCNK9 uninduced inactive
COc1cc(CC(=O)OCC(=O)NC2CCCCCC2)cc(OC)c1OC	none (no result: Kir21 block, KCNQ1 act, KCNQ1 inh, hERG rescue, KCNK9 inh)
CC(C)c1ccc(-n2c(-c3ccccc3)c[n+]3c2CCc2ccccc2-3)cc1	Kir21 block -13.7, KCNK9 inh -15.7 | KCNK9 inh conf 71.5% | Kir2-1 spec 75.0% | KCNK9 uninduced 31.5%
COC(=O)C1=CN(Cc2ccc(C)cc2)C=C(C(=O)OC)C1c1ccc(F)c(F)c1	KCNK9 inh -10.8 | KCNK9 inh conf inactive | Kir2-1 spec inactive | KCNK9 uninduced 39.0%
O=C(COC(=O)C1(c2ccccc2F)CCCC1)N1CCNC1=O	none (no result: Kir21 block, KCNQ1 act, KCNQ1 inh, hERG rescue, KCNK9 inh)
CC(C)(C)OC(=O)NCCCC[C@H](NC(=O)c1nc[nH]c1C(=O)N1CCc2ccccc2C1)C(=O)OC(C)(C)C	none
O=C(c1cccc(S(=O)(=O)N2CCc3ccccc32)c1)N1CCN(c2ccccn2)CC1	KCNK9 inh -10.1 | KCNK9 inh conf 36.0% | Kir2-1 spec inactive | KCNK9 uninduced inactive
CCN(CC)c1ccc(NC(=O)c2c(C)noc2C)cc1	none
Cc1cccc(C2(c3cccc(C)c3)OC(=O)c3ccccc32)c1	KCNK9 inh -19 | KCNK9 inh conf 78% | Kir2-1 spec inactive | KCNK9 uninduced 43%
CC(C)C[C@H](NC(=O)c1nc[nH]c1C(=O)NCc1ccc(CNC(=O)OC(C)(C)C)cc1)C(=O)OC(C)(C)C	KCNK9 inh -8.8 | KCNK9 inh conf 32% | Kir2-1 spec inactive | KCNK9 uninduced 29%
CCOC(=O)c1c(-c2ccccc2)csc1NC(=O)c1cc(S(=O)(=O)N2CCOCC2)ccc1C	none | KCNK9 inh conf inactive | Kir2-1 spec inactive | KCNK9 uninduced inactive
CC(C(=O)Nc1ccc(Cl)cc1)N(C)Cc1cccs1 (stereo not drawn)	KCNK9 inh -11 | KCNK9 inh conf 56% | Kir2-1 spec inactive | KCNK9 uninduced 25%
COc1cc(CNCCSc2nnnn2C)cc(Br)c1OCc1ccccc1F	none
CC(C)Oc1cccc(C(=O)C2CCCN(C(=O)c3cncs3)C2)c1 (stereo not drawn)	none
CCOc1ccc(CN(C)CC(=O)Nc2cc(C)c(C)cc2[N+](=O)[O-])cc1	none | KCNK9 inh conf inactive | Kir2-1 spec inactive | KCNK9 uninduced inactive
COc1ccccc1-c1nc(C#N)c(N2CCc3ccccc3C2)o1	KCNK3 inh -13, KCNK9 inh -21 | KCNK9 inh conf 67% | Kir2-1 spec inactive | KCNK9 uninduced inactive
Cc1ccc(S(=O)(=O)N2CCC(=O)N(CCOCc3cccc(C)c3)CC2)cc1	none | KCNK9 inh conf inactive | Kir2-1 spec inactive | KCNK9 uninduced inactive
Cc1noc(C)c1CSCC(=O)Nc1cc(S(=O)(=O)N2CCOCC2)ccc1OC(C)C	none
CCc1ccccc1N(C)S(=O)(=O)c1ccc2[nH]cc(C(=O)N3CCc4ccccc43)c(=O)c2c1	KCNK9 inh -9.3 | KCNK9 inh conf inactive | Kir2-1 spec inactive | KCNK9 uninduced 25.5%
CSc1ccc(C(=O)C2CCCN(C(=O)c3nonc3C)C2)cc1 (stereo not drawn)	none | KCNK9 inh conf inactive | Kir2-1 spec inactive | KCNK9 uninduced inactive
O=C1c2ccccc2C(=O)N1CC#CCN1CCN(C(c2ccccc2)c2ccccc2)CC1	none | KCNK9 inh conf inactive | Kir2-1 spec inactive | KCNK9 uninduced inactive
COc1ccc(C(=O)Nc2cc(OCc3ccccc3)c(Cl)cc2Cl)cc1	KCNK9 inh -15.9 | KCNK9 inh conf 58.5% | Kir2-1 spec inactive | KCNK9 uninduced inactive
O=C(NCC1CCCO1)c1cc2c([nH]c3ccccc32)c(-c2cccc(Cl)c2)n1 (stereo not drawn)	KCNQ1 inh 12, KCNK9 inh -11 | KCNK9 inh conf inactive | Kir2-1 spec inactive | KCNK9 uninduced inactive
CC1(c2ccccc2)NC(=O)N(CC(=O)N(CC(=O)Nc2ccccc2C(F)(F)F)Cc2ccco2)C1=O (stereo not drawn)	none (no result: Kir21 block, KCNQ1 act, KCNQ1 inh, hERG rescue, KCNK9 inh)
CCC(=O)Nc1cccc(C2=NN(c3ccccc3)C(c3ccc(OC)cc3)C2)c1 (stereo not drawn)	KCNK9 inh -13 | KCNK9 inh conf 52% | Kir2-1 spec inactive | KCNK9 uninduced 40%
Cc1ccc(N(CC(=O)NC2CCCCC2)C(=O)CNC(=O)c2ccco2)c(C)c1	none
CCOC(=O)C1=CN(Cc2ccc(OC)cc2)C=C(C(=O)OCC)C1c1cccs1	KCNK9 inh -19 | KCNK9 inh conf 72% | Kir2-1 spec inactive | KCNK9 uninduced 41%
N#CC1(Cc2ccccc2)c2ccccc2C=CN1C(=O)c1ccccc1 (stereo not drawn)	KCNQ1 inh 6, KCNK9 inh -9.84 | KCNK9 inh conf 46.5% | Kir2-1 spec inactive | KCNK9 uninduced 31.0%
CC(C(=O)N1CCc2ccccc21)N1CCN(S(=O)(=O)c2ccc(C(F)(F)F)cc2)CC1 (stereo not drawn)	none (no result: Kir21 block, KCNQ1 act, KCNQ1 inh, hERG rescue, KCNK9 inh)
Cc1cc2nc(-c3cc(N4CCOCC4)ccc3[N+](=O)[O-])ccn2n1	none
COc1ccc(CCNC(=O)C(NS(=O)(=O)c2ccc3c(c2)CCN3C(C)=O)C(C)C)cc1OC (stereo not drawn)	none (no result: KCNK3 inh)
Fc1ccc(Sc2nc(-c3ccccc3)nnc2C(F)(F)F)cc1	none | KCNK9 inh conf inactive | Kir2-1 spec inactive | KCNK9 uninduced inactive
N#Cc1ccccc1Sc1ccccc1C(=O)OCC(=O)NC12CC3CC(CC(C3)C1)C2	KCNK9 inh -8.54 | KCNK9 inh conf 47.5% | Kir2-1 spec inactive | KCNK9 uninduced 30.0%
COc1ccccc1CC(=O)N1CCN(S(=O)(=O)c2ccccc2)CC1	none
Cc1ccc(C)c2[nH]c(=O)c(CN(Cc3ccco3)C(=O)Nc3ccccc3)cc12	KCNK9 inh -13 | KCNK9 inh conf 62% | Kir2-1 spec inactive | KCNK9 uninduced inactive

Screens as filed in PubChem BioAssay.
